Bioassay records deposited in PubChem by Sanford-Burnham Center for Chemical Genomics.
CXCR6 block: CXCR6 receptor inhibitors, primary screen, cell-based, beta-arrestin, luminescence, CHO-K1 PathHunter, 1536-well; C-X-C chemokine receptor type 6 (Homo sapiens), O00574; hit rate 0.36% among 360,000; inhibition, % at 20 µM; in the data active means inhibition above about 34%, passing the limit was not always enough;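 further: antagonist mode with CXCL16 agonist at 10 nM final; 0% = 10 nM CXCL16 with DMSO and 100% = unstimulated wells without agonist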
Target sequence (O00574 whole entry, looked up): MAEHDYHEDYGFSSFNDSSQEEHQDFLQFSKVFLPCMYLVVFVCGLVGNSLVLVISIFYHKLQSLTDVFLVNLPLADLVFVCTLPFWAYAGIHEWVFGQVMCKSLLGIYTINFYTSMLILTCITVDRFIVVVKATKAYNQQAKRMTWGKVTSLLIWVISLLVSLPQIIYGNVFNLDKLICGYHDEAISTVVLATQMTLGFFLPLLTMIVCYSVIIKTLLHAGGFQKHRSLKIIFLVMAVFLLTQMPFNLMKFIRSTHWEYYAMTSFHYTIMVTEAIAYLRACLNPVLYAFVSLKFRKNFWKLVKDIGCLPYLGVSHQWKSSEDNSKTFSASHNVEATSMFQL
EBI2 antag: EBI2 receptor antagonists, beta-arrestin recruitment, primary screen, cell-based, luminescence, 7a,25-OHC stimulation, uHTS; G-protein coupled receptor 183 (Homo sapiens), P32249; 7a,25-OHC stimulated; inhibition, % at 5 µM; hit rate 0.81% among 360,000; AID 651636, 2012; in the data active means inhibition above about 38%;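 further: enzyme fragment complementation signal reports receptor beta-arrestin coupling in cells; 0% = agonist plus DMSO wells and 100% = wells without agonist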
Target sequence (P32249 whole entry, looked up, the tested form may be a part): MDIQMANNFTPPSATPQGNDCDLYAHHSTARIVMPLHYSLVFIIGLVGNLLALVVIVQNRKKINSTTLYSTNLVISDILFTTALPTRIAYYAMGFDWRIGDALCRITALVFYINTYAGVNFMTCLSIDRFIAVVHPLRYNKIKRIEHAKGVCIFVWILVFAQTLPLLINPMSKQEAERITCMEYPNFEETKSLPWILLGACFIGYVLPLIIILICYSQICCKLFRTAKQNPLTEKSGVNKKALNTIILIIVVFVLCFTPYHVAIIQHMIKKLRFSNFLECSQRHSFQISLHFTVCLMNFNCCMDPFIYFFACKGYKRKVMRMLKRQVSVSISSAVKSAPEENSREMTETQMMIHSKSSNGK
H9c2 TAG inh: inhibitors of triacylglycerol accumulation, primary screen, cell-based, uHTS, fluorescence, H9c2; H9c2 cells, Nile Red lipid (TAG) fluorescence; cells loaded with 200 µM oleic acid; inhibition, % at 12.5 µM; hit rate 0.66% among 230,000;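 active means pattern-corrected inhibition of lipid staining of at least 50% with the nuclear-stain viability signal not falling by more than 50%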;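 further: 0% = DMSO wells and 100% = triacsin C control wells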
APJ ag: agonists of human apelin receptor APJ, primary screen, CHO-K1 cells, PathHunter beta-arrestin, luminescence | hit rate 0.11% among 330,000 | activation, % at 20 µM | 0% DMSO wells, 100% apelin;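 active means activation more than six SD over the plate average, tested at 20 µM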;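 further: 0% = DMSO alone and 100% = apelin-13 at 10 nM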
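Incubation: overnight seeding, 90 min compound at 25 °C, 1 h detection; test system: PathHunter CHO-K1 APJ (AGTRL-1) beta-arrestin reporter cells; amount: 1000 cells/well; doses: one dose, 20 µM compound, 1% DMSO; measured by: beta-gal luminescence; measure: agonist-driven arrestin binding to APJ; benchmarks: negative DMSO alone, positive Apelin-13 at 10 nM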
CCR6 antagonist: CCR6 receptor antagonists, primary screen, cell-based, CHO-K1, luminescence, beta-arrestin, uHTS; C-C chemokine receptor type 6 (Homo sapiens), P51684; CHO-K1 CCR6 PathHunter beta-arrestin, CCL20-stimulated; inhibition, % at 20 µM; hit rate 0.49% among 340,000; AID 493098, 2011;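 active means compounds whose inhibition of the agonist-driven luminescence signal at 20 µM reaches about 50%, limit read from the data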;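 further: cells stimulated with CCL20 at 14 nM final; plate controls were DMSO with CCL20 for no effect and DMSO without agonist for full effect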
APJ antagonist: antagonists of human apelin receptor APJ, primary screen, CHO-K1 cells, beta-arrestin complementation, luminescence; P35414; inhibition, % at 20 µM; hit rate 0.32% among 330,000; AID 2521, 2010;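 active means inhibition above about 40% at 20 µM, limit read from the data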;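 further: cells challenged with 10 nM apelin-13 agonist together with compound; plate controls were apelin-13 plus DMSO wells for no effect and DMSO wells lacking apelin-13 for full effect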
* = called active by the depositor; nt = not tested or not shown. Hits are enriched below; roughly 1.9% of the tested compounds scored in any of these assays.

SMILES	CXCR6 block	EBI2 antag	H9c2 TAG inh	APJ ag	CCR6 antagonist	APJ antagonist
CN(C)c1ccc(N=Nc2ccc(S(N)(=O)=O)cc2)cc1	19.5	10.4	nt	-7.9	29.0	23.9
CCCN1/C(=C2/SC(=S)N(CC)C2=O)C=Cc2ccccc21	34.1	3.1	34.7	-8.6	54.4*	37.4
CN(C)c1ccc(N=Nc2ccccc2C(=O)OCC(=O)NCC2CCCCC2)cc1	16.6	20.8	nt	-7.6	53.6*	22.4
CC1=CN2C(=N)/C(=C/c3ccc(Sc4ccc(C)cc4)o3)C(=O)N=C2S1	34.4	0.0	-5.2	-1.1	62.6*	25.8
CN(C)CCOc1ccc(-c2c(-c3ccsc3)sc3ccccc23)cc1	-19.4	-27.4	21.1	-1.8	41.3	5.9
CCCCN(CC)CCNS(=O)(=O)c1ccc2c(c1)oc(=O)n2C	-6.9	0.5	nt	-4.9	9.8	-7.1
O=C1C(Cl)=C(N2CCN(c3ccccc3[N+](=O)[O-])CC2)C(=O)c2ccccc21	41.5*	29.7	nt	nt	nt	nt
O=C(Cn1ncc(Cl)c(Cl)c1=O)NC(=O)NC1CCCCC1	3.2	14.9	56.3*	-3.1	6.9	22.7
CCCC1=Nc2cc(C(=O)NCCCOCC)ccc2Sc2ccccc21	-8.9	-8.8	79.3*	-2.9	9.2	4.0
COc1cc(OC)c(C(=O)OCC(=O)Nc2cccc(S(=O)(=O)NC3=NCCCCC3)c2)cc1OC	-6.9	1.4	-1.8	nt	7.8	nt
CC(C)NC(=O)C(=O)NCCCN1CCOCC1	-2.5	-2.0	-1.9	0.5	13.1	-0.4
CCOC(=O)C1=NNC(C(=O)c2ccc(Cl)cc2)C1c1ccc(OC)cc1 (centres undefined)	18.3	12.2	2.0	-12.5	48.3	65.1*
Cc1nc2ccc(NC(=O)c3cc([N+](=O)[O-])cc([N+](=O)[O-])c3Cl)cc2s1	9.5	-10.4	nt	nt	96.9*	nt
CCC(C)[C@H]1CNC(=S)N1CCc1cccc2ccccc12 (some centres undefined)	9.8	45.8*	-6.4	1.5	16.4	21.6
O=C(Nc1cnccn1)c1ccc(F)cc1Cl	-7.0	-10.7	9.7	0.7	10.1	10.0
COc1cccc(NC(=O)N(C)C[C@H]2Oc3cc(C#Cc4ccncc4)ccc3S(=O)(=O)N([C@H](C)CO)C[C@H]2C)c1	-7.4	11.2	8.0	nt	nt	nt
CN(C)c1cccc(NC(=O)c2cccc3c(-c4ccc(F)c(F)c4)coc23)c1	-0.8	2.3	-15.7	nt	nt	nt
C[C@@]12C(=O)Nc3ccc(Cl)cc3C(=O)N1[C@H]1c3cc(Cl)ccc3OC[C@@H]1[C@@H]2c1ccccc1	3.0	21.4	39.4	-2.1	-4.9	-0.7
O=C1CC(C(=O)Nc2ccc(Cl)cc2[N+](=O)[O-])C2(CCCCC2)O1 (centres undefined)	-7.6	-9.0	nt	4.2	56.7*	-11.8
Cc1ccccc1C(=O)/C(C#N)=N/Nc1c(C)n(C)n(-c2ccccc2)c1=O	44.8*	6.4	nt	nt	48.0	nt
COc1ccc(NC2CCCN(C(=O)C3(C)CCCCC3)C2)cc1OC (centres undefined)	-10.2	-5.5	nt	-0.8	-0.8	5.0
COc1ccc(C(=O)O/N=C2\C(=O)N(C)c3ccccc32)cc1	26.7	40.4	-8.8	-2.3	59.4*	17.4
Cc1[nH][nH]c(=O)c1C(c1c(C)[nH][nH]c1=O)c1cn(Cc2ccc(Cl)c(Cl)c2)c2ccccc12	53.5*	31.5	nt	nt	77.3*	nt
O=C(Cn1c(=O)n(Cc2ccccc2)c(=O)c2ccccc21)NCc1ccco1	18.2	32.0	2.6	-2.2	27.7	7.5
COc1cccc2cc(C(=O)c3ccc([N+](=O)[O-])cc3)oc12	-6.0	-7.3	-0.1	3.5	-10.4	-20.0
SMILES	CXCR6 block	EBI2 antag	H9c2 TAG inh	APJ ag	CCR6 antagonist	APJ antagonist
O=C(/C=C\c1ccccc1OC(=O)c1ccccc1F)c1cc2ccccc2o1	15.8	44.8*	nt	1.6	41.6	34.0
CC(C)CC1C(=O)N(Cc2cn(CCC3OCCO3)nn2)CCS(=O)(=O)N1Cc1ccc(-c2cccc(N(C)C)c2)cc1 (centres undefined)	5.6	20.9	19.3	nt	nt	nt
C[C@@]12C(=O)Nc3cc(F)c(F)cc3C(=O)N1[C@H]1c3cc(Cl)ccc3OC[C@@H]1[C@@H]2c1ccccc1	12.3	4.5	63.0*	-1.2	15.8	16.4
S=C(NCCN1CCOCC1)Nc1ccc(Cl)cc1	-3.7	0.9	0.0	-2.0	2.4	15.6
CCOc1ccc(NC(=O)CN(C)S(=O)(=O)c2cccs2)cc1	49.0*	-2.6	-29.9	1.9	9.4	-8.6
O=C(O)c1cccc(S(=O)(=O)NCC2COc3ccccc3O2)c1 (centres undefined)	3.9	5.4	-7.3	-2.4	7.6	-9.4
O=C(NC1CCCC1)C(c1c[nH]c2ccccc12)N(C(=O)Cn1nnc(-c2ccc(Cl)cc2)n1)c1ccccc1 (centres undefined)	-5.6	8.7	76.6*	-2.9	15.8	10.7
COc1ccc(NS(=O)(=O)c2cc(NC(=O)[C@@H](NC(=O)c3ccccc3)C(C)C)ccc2C)cc1	-0.3	10.2	nt	1.1	16.9	5.3
CC1CCN(S(=O)(=O)c2ccc(NC(=S)NC(=O)c3ccc(Cl)cc3)cc2)CC1	14.4	16.0	7.2	-4.8	54.9*	31.5
Cn1cccc1Cc1nnc(SCC(=O)Nc2ccc3c(c2)OCO3)n1CCc1ccccc1	2.4	36.1	nt	-3.1	5.8	21.1
C=CCOC(=O)C(C#N)c1nc2ccccc2nc1N1CCN(Cc2ccccc2)CC1 (centres undefined)	21.5	33.3	4.1	-5.0	26.7	10.6
O=C(NNC(=S)NC1CCCCC1)c1sc2ccccc2c1Cl	-0.2	-1.9	-8.6	-0.6	12.7	4.4
CCOc1ccc2oc(C(=O)N3CCN(c4ccccn4)CC3)c(C)c2c1	-2.1	62.8*	nt	3.5	8.3	8.7
O=C(O)C1CCCCC1C(=O)NCCc1ccc(F)cc1 (centres undefined)	-7.6	9.7	0.4	-1.8	-3.3	-6.5
CCOc1ccc(C(=O)NC(=S)Nc2ccc(NC(=O)c3ccco3)c(C)c2)cc1[N+](=O)[O-]	23.9	2.1	7.1	-5.4	50.3*	27.2
CC(C)N(C)c1ncnc2c1ncn2[C@H]1CN(CCc2ccccc2)C[C@@H](CO)O1	3.1	2.2	7.1	nt	nt	nt
N#Cc1ccc(-c2nc3ccc(Br)cn3c2Cc2ccccc2)cc1	16.8	30.3	-29.0	nt	nt	nt
Cc1ccc(C)c(N=Nc2nc3ccccc3n2C)c1	27.7*	41.5	nt	-10.2	31.6	14.8
Cc1cc(C)nc(S/C=C/C(=O)c2ccccc2F)n1	31.2	14.3	75.1*	-0.7	13.5	13.9
